Results published in the RNAGym collection of RNA variant scans (doi:10.1126/science.aae0568).
This sample holds only a part of the variants without activity.

B1: tRNA (parent)
chain: GUUCCGUUGGCGUAAUGGUAACGCGUCUCCCUCCUAAGGAGAAGACUGCGGGUUCGAGUCCCGUACGGAACG

Variants of: B1
Assay: yeast fitness relative to wild type (ratio to wild type); higher = fitter; tRNA-Arg(CCU), competitive growth, 37 C, YPD
Method in brief: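 A pool of Saccharomyces cerevisiae strains, each with a tRNA-Arg(CCU) gene variant at the native genomic locus, was competed in YPD at 37°C for 24 hours across six parallel replicates. The variants had been chemically synthesised at a 3% per-site mutation rate over 69 sites, and gene amplicons before and after competition were read by 100-nucleotide paired-end sequencing. Darwinian fitness relative to wild type rested on changes in genotype frequencies. Genotypes required ≥ 100 starting reads, and estimates < 0.5 were set to 0.5.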
U26C C61G C62G gave a yeast fitness of no more than 0.5.
Work on U26A G51A yielded a yeast fitness of 0.769.
U26C C30U U59A A69U showed a yeast fitness of no more than 0.5.
In the case of U26A G48C, the yeast fitness is reported as 0.78.
With C27A G50C C62G C66U the yeast fitness was 0.606.
C27G A45U G56C gave a yeast fitness of 0.531.
Work on C27A G56C C66G yielded a yeast fitness of no more than 0.5.
C27G A37G C66U gave a yeast fitness of 0.538.
With U26C C27G A40C the yeast fitness was no more than 0.5.
For U26C U28A A65U, the yeast fitness was 0.524.
For C27A A57G G63A, the yeast fitness was 0.551.
Variant C27A C61A has a yeast fitness of 0.67.
Variant U26G G48A C61U has a yeast fitness of 0.94.
U26A U28C C30G gave a yeast fitness of no more than 0.5.
In the case of C27A G41C C66U, the yeast fitness is reported as 0.689.
C27G A45U C55A showed a yeast fitness of no more than 0.5.
Variant U26A G58C A65G has a yeast fitness of 0.611.
In the case of C27A C55U C66A, the yeast fitness is reported as no more than 0.5.
In the case of U26C C33U G52C, the yeast fitness is reported as 0.609.
With C27A C31U A43G C61U A65C the yeast fitness was 0.501.
For C27G A45G G48A C66U, the yeast fitness was no more than 0.5.
In the case of C27A C30A, the yeast fitness is reported as 0.766.
With U26C G56C the yeast fitness was 0.697.
With C27G A36G A65G the yeast fitness was no more than 0.5.
C27A G38U A45G G48C gave a yeast fitness of no more than 0.5.
U26C C60A showed a yeast fitness of 0.572.
Variant U26G C27G A57C C66U A69U has a yeast fitness of no more than 0.5.
For U26A U53A A65G, the yeast fitness was no more than 0.5.
With U26C C27U A57G the yeast fitness was 0.725.
With C27A C55G the yeast fitness was 0.646.
For U26C G56C A65G, the yeast fitness was no more than 0.5.
For C27G C29G C34U C55U C61G, the yeast fitness was 0.65.
In the case of U26A U54A G58A, the yeast fitness is reported as no more than 0.5.
Work on U26C U28C C46G C62G G67U yielded a yeast fitness of no more than 0.5.
Work on C27A C30A A45C G56C C60U G68U yielded a yeast fitness of no more than 0.5.
In the case of C27A G44C G50C, the yeast fitness is reported as 0.639.
For C27A C46U G67A, the yeast fitness was 0.699.
U26G C34G A37C C66A gave a yeast fitness of no more than 0.5.
For U26C G51A, the yeast fitness was 0.774.
Work on U26C C30U C61A yielded a yeast fitness of 0.571.
U26C C31U A43G showed a yeast fitness of 1.12.
Work on C27G C29G A40U A45C A57U yielded a yeast fitness of no more than 0.5.
C27A A37C G68A gave a yeast fitness of no more than 0.5.
For U26C G63A, the yeast fitness was 0.916.
In the case of U26G C61U G67A, the yeast fitness is reported as no more than 0.5.
With C27G A37G G52U the yeast fitness was no more than 0.5.
C27A U35C U64A showed a yeast fitness of no more than 0.5.
U26G C27G A57C showed a yeast fitness of 0.558.
With C27G A37G A69U the yeast fitness was 0.537.
Variant U26C A36C C62A has a yeast fitness of no more than 0.5.
With C27A A36G C49U A70U the yeast fitness was no more than 0.5.
C27G A37U gave a yeast fitness of 0.591.
C27G A37G showed a yeast fitness of 0.678.
U26C A57G showed a yeast fitness of 0.984.
For U26C A57U, the yeast fitness was 0.793.
For C27G C29G C49U, the yeast fitness was no more than 0.5.
C27A U54C C66A gave a yeast fitness of no more than 0.5.
Work on C27G A43C G63C yielded a yeast fitness of no more than 0.5.
With C27G A42U C55U A70C the yeast fitness was no more than 0.5.
For U26C C66A, the yeast fitness was 0.631.
With C27A A40G A69U the yeast fitness was 0.582.
Work on C27G A70C yielded a yeast fitness of 0.786.
Work on U26A U35C G68A yielded a yeast fitness of 0.631.
Variant C27G C29U A37U has a yeast fitness of no more than 0.5.
U26G G63A showed a yeast fitness of 0.919.
With U26C U28C C29G C34A the yeast fitness was no more than 0.5.
Variant C27A C34U A42C U53G C66U has a yeast fitness of 0.536.
With C27G A42G G68A the yeast fitness was no more than 0.5.
For U26G A45G C46U U53G G63A C66U A69U, the yeast fitness was no more than 0.5.
With U26G A37C the yeast fitness was 0.652.
U26A U54A C55U gave a yeast fitness of no more than 0.5.
With U26C U35C U64G A65G C66G the yeast fitness was no more than 0.5.
Variant C27A C29G C49G G51C U54C has a yeast fitness of no more than 0.5.
For U26C C29A G67C, the yeast fitness was no more than 0.5.
Work on C27A G56C A70U yielded a yeast fitness of no more than 0.5.
C27G A37C A42G G48C U59C gave a yeast fitness of 0.533.
C27G A40U U59C showed a yeast fitness of 0.543.
For U26G A42U, the yeast fitness was 0.795.
C27G A36U G39C gave a yeast fitness of 0.526.
C27A G58A C66G gave a yeast fitness of 0.512.
In the case of U26A G52C, the yeast fitness is reported as 0.645.
C27A A45U C49U G67C showed a yeast fitness of no more than 0.5.
Variant U26C A45U G68C has a yeast fitness of no more than 0.5.
With U26C C30G C34A C62U the yeast fitness was no more than 0.5.
C27A A36G showed a yeast fitness of 0.761.
Work on U26C U32C A70G yielded a yeast fitness of 0.659.
With U26G A45G C46U U53G the yeast fitness was 0.599.
Variant C27G A36G G52C has a yeast fitness of no more than 0.5.
In the case of U26C U32C C33G A42C C49G G58C C62G, the yeast fitness is reported as no more than 0.5.
U26C C33G A42C C49G G58C C62G gave a yeast fitness of 0.616.
U26C C30U G44C G51A C61U showed a yeast fitness of no more than 0.5.
Variant U26G A40G has a yeast fitness of 0.778.
U26A U64A gave a yeast fitness of 0.788.
For U26A U64G A65U A69C, the yeast fitness was no more than 0.5.
For U26G C31U G68C, the yeast fitness was 0.636.
With U26C C27G C34G G67A the yeast fitness was no more than 0.5.
Variant C27A A45U has a yeast fitness of 0.839.
For U26C U32C U47A, the yeast fitness was no more than 0.5.
Work on C27G A36G G68A yielded a yeast fitness of no more than 0.5.
Variant C27A A42U has a yeast fitness of 0.702.
C27A G38A showed a yeast fitness of 0.798.
With U26G C46G the yeast fitness was 0.807.
For C27A C31A, the yeast fitness was 0.758.
Work on U26C U32C A37G C66U A69C yielded a yeast fitness of no more than 0.5.
With U26C A42U G56A the yeast fitness was 0.651.
With U26C G39A U59A C60G C62U the yeast fitness was no more than 0.5.
For U26C C27U C62A, the yeast fitness was 0.658.
Variant C27A A36G C61U has a yeast fitness of no more than 0.5.
Variant U26C C49G C55U has a yeast fitness of no more than 0.5.
In the case of U26C U47A, the yeast fitness is reported as 0.721.
C27G A65U A70G showed a yeast fitness of 0.575.
For C27A A37C C62G, the yeast fitness was no more than 0.5.
In the case of U26C A43U G63A, the yeast fitness is reported as 0.658.
Work on C27A A70C yielded a yeast fitness of 0.787.
Variant C27A A70U has a yeast fitness of 0.962.
For C27A A45G G48C, the yeast fitness was no more than 0.5.
C27G A65U gave a yeast fitness of 0.713.
In the case of C27G A65G, the yeast fitness is reported as 0.694.
In the case of U26G G51C G58C, the yeast fitness is reported as 0.54.
Work on U26C C27G A69C yielded a yeast fitness of no more than 0.5.
In the case of U26C A36C, the yeast fitness is reported as 0.559.
Variant C27A A36G A57G has a yeast fitness of no more than 0.5.
Work on C27A A37C C55G yielded a yeast fitness of no more than 0.5.
Work on C27A U35C A42U yielded a yeast fitness of no more than 0.5.
For C27G A36G G67U, the yeast fitness was no more than 0.5.
For U26A G67A, the yeast fitness was 0.905.
C27G A57G U59G gave a yeast fitness of no more than 0.5.
For U26C C27G C33G A37U G41A A57G C62G, the yeast fitness was no more than 0.5.
With C27A A57C C62U the yeast fitness was 0.531.
Variant C27G A42C G63C has a yeast fitness of no more than 0.5.
In the case of U26C A37G G67C, the yeast fitness is reported as 0.614.
For C27A C29G, the yeast fitness was 0.702.
Variant U26C U35A C62U has a yeast fitness of 0.523.
U26A G63C A69U showed a yeast fitness of 0.527.
C27A C30G G41C gave a yeast fitness of no more than 0.5.
In the case of C27A C29A C49A, the yeast fitness is reported as no more than 0.5.
C27A A43C C66U showed a yeast fitness of 0.709.
Work on U26G U47C G51A yielded a yeast fitness of 0.559.
For C27G A37C G39A A45C A65U, the yeast fitness was no more than 0.5.
Work on U26G A42C U47C yielded a yeast fitness of 0.816.
Variant U26C G56C A57C A70U has a yeast fitness of no more than 0.5.
For U26G A45C, the yeast fitness was 0.795.
For U26C U28A, the yeast fitness was 0.727.
U26C U28C showed a yeast fitness of 0.81.
Work on U26C C31U C49G yielded a yeast fitness of 0.622.
Work on C27A U28C A37C yielded a yeast fitness of no more than 0.5.
C27A U59C showed a yeast fitness of 0.883.
C27A U59G gave a yeast fitness of 0.778.
Variant C27A C31G C60G has a yeast fitness of 0.537.
Work on U26C A40C C46U A65G G68C yielded a yeast fitness of no more than 0.5.
With C27A C62U the yeast fitness was 0.815.
For U26A U28A C30G, the yeast fitness was 0.584.
Variant U26C U35C A37G has a yeast fitness of 0.528.
U26C U35C A37U showed a yeast fitness of no more than 0.5.
With U26G U47A the yeast fitness was 0.811.
U26C C46A U47G G50A A69C showed a yeast fitness of no more than 0.5.
For C27G A43C A65U G67U, the yeast fitness was no more than 0.5.
Work on U26C C29A A36C yielded a yeast fitness of no more than 0.5.
C27G C29U C49U gave a yeast fitness of no more than 0.5.
Variant C27A C31U A36U A45C has a yeast fitness of no more than 0.5.
In the case of U26C C30G C61U, the yeast fitness is reported as no more than 0.5.
With U26C C33U A40U the yeast fitness was no more than 0.5.
Variant C27A A40C A45U A57U has a yeast fitness of no more than 0.5.
With U26C G41C the yeast fitness was 0.947.
In the case of C27A U28A G41A G48A A65G, the yeast fitness is reported as no more than 0.5.
Variant U26C A70G has a yeast fitness of 0.915.
Work on U26C U54C yielded a yeast fitness of 0.887.
